# Assay results reported in ChEMBL document CHEMBL1122631, “2,3,4,4a,5,9b-Hexahydro-1H-indeno[1,2-b]pyridines: potential antidepressants” (J Med Chem, 1984).
# “And” between values parts separate entries of the source, which are not always exact repeats. Identical values can stand only once.
# Legend:
# [1] = Partition coefficient (logP); format: physicochemical; conditions: octanol/water
# [2] = Acute toxicity in mice, after intraperitoneal administration.; format: organism-based; conditions: mouse, in vivo, ip
# Procedure, shortened: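 Mice, groups of 10, given compound suspended in 1% methylcellulose ip at 10 mL/kg, then housed with food and water ad libitum. Observed hourly up to 6 h; deaths recorded at 24 and 48 h.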
# Rattus norvegicus [3] = species: Rattus norvegicus; assay: Compound was tested for inhibition of uptake of [14C]5-HT (5-HT) into rat whole brain, in vitro.; format: functional
# Procedure, shortened: (§1)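 Rat brain synaptosomes (Whittaker method) incubated with labelled monoamine (1 × 10^-7 mol final) at 37 °C with or without drug. [14C]NE and [14C]5-HT uptake in Krebs-Henseleit bicarbonate pH 7.4 with 11 mmol glucose; [3H]DA uptake in phosphate buffer, corpus striatum synaptosomes. Time: 5 min whole brain, 10 min hypothalamus. Nonspecific binding at 0 °C; membrane filtration, scintillation counting; IC50 from 3–4 concentrations, at least triplicate.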
# Rattus norvegicus [4] = species: Rattus norvegicus; assay: Compound was tested for inhibition of uptake of [14C]norepinephrine (NE) into rat brain hypothalamus, in vitro.; format: functional; procedure, shortened: as §1
# Rattus norvegicus [5] = species: Rattus norvegicus; assay: Compound was tested for inhibition of uptake of [3H]dopamine (DA) into rat corpus striatum, in vitro.; format: functional; procedure, shortened: as §1
# Rattus norvegicus [6] = assay: Ability to inhibit re uptake of [14C]-5-HT in synaptosomes from rat whole brain, was determined 1 h after intraperitoneal administration of 80 mg of compound.; format: functional
# Procedure, shortened: (§2)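 Ex vivo/in vitro: rats dosed orally or ip, killed 1 h later; whole-brain synaptosomes from a pool of n=3 rats; [14C]NE or [14C]5-HT uptake (Krebs-Henseleit bicarbonate, pH 7.4, 11 mmol glucose; 1 × 10^-7 mol labelled amine, 37 °C, 5 min), filtration, scintillation counting; quadruplicate determinations, mean ± SD as % of control-animal uptake.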
# Rattus norvegicus [7] = assay: Ability to inhibit re uptake of [14C]5-HT in synaptosomes from rat whole brain, was determined 1 h after peroral administration of 80 mg of compound.; format: functional, organism-based; procedure, shortened: as §2
# Rattus norvegicus [8] = assay: Ability to inhibit re uptake of [14C]norepinephrine in synaptosomes from rat whole brain, was determined 1 hr after peroral administration of 80 mg of compound.; format: functional; procedure, shortened: as §2
# [9] = Therapeutic index (TI), ratio of LD50 and ED50 (TBZ) in mice after i.p. administration; conditions: mouse, in vivo, ip
# Mus musculus [10] = assay: Prevention of tetrabenazine induced ptosis in mice following i.p. administration.; format: functional; conditions: ip
# Procedure, shortened: (§3)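 Mice given compound ip in 1% methylcellulose (10 mL/kg), 30 min before tetrabenazine 40 mg/kg base ip; solvent+TBZ control per test. Ptosis scored 30 min after TBZ (+1 min) as 100/50/0% (closed/half/open), not normalized.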
# Mus musculus [11] = assay: Antidepressant activity was measured by the prevention of tetrabenazine (TBZ) induced ptosis in mice after intraperitoneal administration of the compound.; format: functional; conditions: ip; procedure, shortened: as §3
# Mus musculus [12] = assay: Enhancement of spontaneous motor activity (SMA) in mice after oral administration of 1 mg/kg of the compound. Accumulated motility counts during second hour of observation, was reported.; format: functional
# Mus musculus [13] = species: Mus musculus; assay: Percent enhancement of spontaneous motor activity (SMA) was observed. Accumulated motility counts during second hour of observation, was reported.; format: functional
# Mus musculus [14] = assay: Enhancement of spontaneous motor activity (SMA) in mice after oral administration of 1 mg/kg of the compound. Accumulated motility counts during first hour of observation, was reported.; format: functional
# Mus musculus [15] = species: Mus musculus; assay: Percent enhancement of spontaneous motor activity (SMA) was observed. Accumulated motility counts during first hour of observation, was reported.; format: functional
# Mus musculus [16] = species: Mus musculus; assay: Percent enhancement of spontaneous motor activity (SMA) was observed. Accumulated motility counts during one hour of observation, was reported.; format: functional
# Mus musculus [17] = assay: Enhancement of spontaneous motor activity (SMA) in mice after oral administration of 0.3 mg/kg of the compound. Accumulated motility counts during second hour of observation, was reported.; format: functional
# Mus musculus [18] = assay: Prevention of tetrabenazine (TBZ) induced ptosis in mice after intraperitoneal administration; b denotes 'No activity detected up to a dose of one-fifth of the LD ip in mice; format: functional, organism-based; procedure, shortened: as §3
# Rattus norvegicus [19] = assay: Ability to inhibit re uptake of [14C]norepinephrine in synaptosomes from rat whole brain, was determined 1 h after peroral administration of 80 mg of compound.; format: functional, organism-based; procedure, shortened: as §2
# Rattus norvegicus [20] = assay: Ability to inhibit re uptake of [14C]norepinephrine in synaptosomes from rat whole brain, was determined 1 hr after intraperitoneal administration of 80 mg of compound.; format: functional; procedure, shortened: as §2
# Rattus norvegicus [21] = species: Rattus norvegicus; assay: Compound was tested for inhibition of uptake of [14C]5-HT (5-HT) into rat whole brain, in vitro; Not determined.; format: functional; procedure, shortened: as §1
# Rattus norvegicus [22] = species: Rattus norvegicus; assay: Compound was tested for inhibition of uptake of [14C]norepinephrine (NE) into rat brain hypothalamus, in vitro; Not determined.; format: functional; procedure, shortened: as §1
# Mus musculus [23] = assay: Prevention of tetrabenazine (TBZ)-induced ptosis in mice after intraperitoneal administration.; format: functional, organism-based; procedure, shortened: as §3
# [24] = Compound was tested for acute toxicity in mice, after intravenous administration of the compound.; format: organism-based; conditions: mouse, in vivo
SMILES,LD50 [2],IC50 (Rattus norvegicus [3]),IC50 (Rattus norvegicus [4]),IC50 (Rattus norvegicus [5]),selectivity ratio [9],ED50 (Mus musculus [10]),ED50 (Mus musculus [11]),other results
Nc1ccc([C@@H]2c3cc(O)ccc3[C@H]3NCCC[C@@H]23)cc1,150 mg/kg,1600 nM,15 nM,46 nM,1500,0.1 mg/kg,–,logP [1]: 1.91; Uptake (Rattus norvegicus [6]): > 90%; Uptake (Rattus norvegicus [7]): > 90%; Uptake (Rattus norvegicus [8]): > 90%
c1ccc2c(c1)[C@@H](c1ccncc1)[C@@H]1CCCN[C@H]21,20 mg/kg,–,–,–,10,–,2 mg/kg,–
Nc1ccc([C@@H]2c3ccccc3[C@H]3NCCC[C@@H]23)cc1,50 mg/kg,> 100000 nM,7.4 nM,44 nM,500,0.1 mg/kg,–,Basis motility (Mus musculus [12]): 12001; Basis motility (Mus musculus [13]): -7; Exploration motility (Mus musculus [14]): 7924; Exploration motility (Mus musculus [15]): -4; Exploration motility (Mus musculus [16]): 116; Basis motility (Mus musculus [17]): 5501
CN1CCC[C@H]2[C@H](c3ccc(O)cc3)c3ccccc3[C@H]21,178 mg/kg,–,–,–,36,–,5 mg/kg,–
Oc1ccc([C@@H]2c3ccccc3[C@H]3NCCC[C@@H]23)cc1,30 mg/kg,–,–,–,15,–,2 mg/kg,–
COc1ccc([C@@H]2c3ccccc3[C@@H]3[C@H]2CCCN3C)cc1,95 mg/kg,–,–,–,19,–,5 mg/kg,–
Cc1ccc([C@H]2c3cc(O)ccc3[C@H]3NCCC[C@@H]23)cc1N,67 mg/kg,–,–,–,–,–,10 mg/kg,–
c1ccc([C@@H]2c3ccccc3[C@H]3NCCC[C@@H]23)cc1,27 mg/kg,~100000 nM,18 nM,20 nM,39,0.7 mg/kg,–,–
CN1CCC[C@H]2[C@H](c3ccccc3)c3ccccc3[C@H]21,74 mg/kg,~100000 nM,12 nM,100 nM,185,0.4 mg/kg,–,–
CCCCOc1ccc([C@@H]2c3ccccc3[C@@H]3[C@H]2CCCN3C)cc1,134 mg/kg,–,–,–,14,–,10 mg/kg,–
COc1ccc2c(c1)[C@H](c1ccc(C(C)C)cc1)[C@@H]1CCCN[C@H]21,37 mg/kg,–,–,–,–,–,–,ED50 (Mus musculus [18]): No activity detected up to a dose of 1/5 LD50 ip in mice
CCCCOc1ccc([C@@H]2c3ccccc3[C@H]3NCCC[C@@H]23)cc1,46 mg/kg,–,–,–,46,–,1 mg/kg,–
CCCN1CCC[C@H]2[C@H](c3ccccc3)c3ccccc3[C@H]21,24 mg/kg,> 100000 nM,410 nM,110 nM,30,0.8 mg/kg,–,–
CNCCCN1c2ccccc2CCc2ccccc21 [DESIPRAMINE],–,11 nM,25 nM,–,–,–,–,–
Cc1ccc([C@@H]2c3cc(O)ccc3[C@H]3NCCC[C@@H]23)cc1N,210 mg/kg,430 nM,40 nM,100 nM,70,–,3 mg/kg,logP [1]: 2.33; Uptake (Rattus norvegicus [19]): > 90% and 83.5% and 88.1%; Uptake (Rattus norvegicus [6]): > 90%; Uptake (Rattus norvegicus [7]): > 90%; Uptake (Rattus norvegicus [20]): 80% and > 90% and 87.7%
COc1ccc2c(c1)[C@@H](c1ccc(C)cc1)[C@@H]1CCCN[C@H]21,–,–,–,–,–,–,–,IC50 (Rattus norvegicus [21]): No compound available; IC50 (Rattus norvegicus [22]): No compound available
Cc1ccc([C@@H]2c3ccccc3[C@@H]3[C@H]2CCCN3C)cc1,232 mg/kg,> 100000 nM,65 nM,90 nM,77,3 mg/kg,–,logP [1]: 3.83; Uptake (Rattus norvegicus [19]): > 90% (2×) and 76.3%; Uptake (Rattus norvegicus [6]): > 90%; Uptake (Rattus norvegicus [7]): > 90% (2×) and 88.1%
CN1CCC[C@H]2[C@H](c3ccc(N)cc3)c3ccccc3[C@H]21,50 mg/kg,~100000 nM,110 nM,240 nM,500,0.1 mg/kg,–,–
CN1CCC[C@H]2[C@@H](c3ccc(O)cc3)c3ccccc3[C@H]21,–,–,–,–,–,–,–,IC50 (Rattus norvegicus [21]): No compound available; IC50 (Rattus norvegicus [22]): No compound available
COc1cc2c(cc1OC)[C@H]1NCCC[C@H]1[C@H]2c1cccnc1,–,–,–,–,–,–,–,ED50 (Mus musculus [23]): No activity detected up to a dose of 1/5 LD50 ip in mice; LD50 [24]: 30 mg/kg
COc1ccc2c(c1)[C@@H](c1ccc(C(C)C)cc1)[C@@H]1CCCN[C@H]21,–,–,–,–,–,–,–,IC50 (Rattus norvegicus [21]): No compound available; IC50 (Rattus norvegicus [22]): No compound available
c1ccc2c(c1)[C@H](c1ccncc1)[C@@H]1CCCN[C@H]21,–,–,–,–,–,–,–,IC50 (Rattus norvegicus [21]): No compound available; IC50 (Rattus norvegicus [22]): No compound available
Nc1ccc([C@H]2c3ccccc3[C@H]3NCCC[C@@H]23)cc1,20 mg/kg,20000 nM,180 nM,330 nM,–,3 mg/kg,–,–
COc1ccc([C@H]2c3ccccc3[C@@H]3[C@H]2CCCN3C)cc1,–,–,–,–,–,–,–,IC50 (Rattus norvegicus [21]): No compound available; IC50 (Rattus norvegicus [22]): No compound available
COc1cc2c(cc1OC)[C@H]1NCCC[C@H]1[C@@H]2c1ccc(N)cc1,–,–,–,–,–,–,–,IC50 (Rattus norvegicus [21]): No compound available; IC50 (Rattus norvegicus [22]): No compound available
Cc1ccc([C@@H]2c3cc(O)ccc3[C@H]3NCCC[C@@H]23)cc1,67 mg/kg,280 nM,31 nM,17 nM,67,–,1 mg/kg,logP [1]: 3.13; Uptake (Rattus norvegicus [19]): > 90%; Uptake (Rattus norvegicus [6]): > 90% and 84.9%; Uptake (Rattus norvegicus [7]): 90.4% and 86.9%; Uptake (Rattus norvegicus [20]): 68.2% and 62%
